Only a selection was taken, and hits are over-represented in it overall.
Insulin prom act – TRM-6 insulin promoter activation | TRM-6 cells (human fetal islet line), insulin promoter eGFP reporter, imaging; plate-scaled: unstimulated 0, stimulated control 100 | activation, % at 2 µM | actives 0.81% (n = 130,000) | AID 1296;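 active means activation at 2 µM above a set limit, confirmed on inspection of the cell images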;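 further: share of cells whose green reporter signal exceeds an intensity cutoff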
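test system = TRM-6 insulin promoter–eGFP reporter cells | benchmarks = stimulated versus unstimulated wells as plate controls | read-out basis = percent cells above green-intensity threshold, converted to percent activation versus plate controls | detection = fixed-cell fluorescence microscopy, eGFP plus Hoechst | incubation = tamoxifen pre-incubation 15 h overnight, then compound exposure 48 h at 37 °C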
* hit, by the source's call.

SMILES | Insulin prom act
O=c1c(-c2cc3ccccc3o2)[n+]([O-])c2ccccc2n1OCc1ccccn1 | -5
COC(=O)C(C(=O)OC)C(C[N+](=O)[O-])c1ccc(O)c(OC)c1 (centres undefined) | 0
Cc1ccc(C2(c3noc(CN4CCC(c5ccncc5)CC4)n3)CCCC2)cc1 | 0
CC1(C)Cc2c(sc(NC(=S)NC(=O)c3ccccc3)c2C(=O)O)CO1 | 0
O=C(O)CCn1nnc(-c2cccs2)n1 | 0
CCOc1ccccc1Nc1nc(N)nc(CN2CCCCC2C)n1 (centres undefined) | 8
CC(C)NC(=O)NC(=O)COc1ccc(Br)cc1Br | 5
CCN(CC)S(=O)(=O)c1cccc(-c2nnc(SCC(=O)N3CCC(C(=O)O)CC3)n2N)c1 | -6
Cc1nc2nc(COc3ccccc3)nn2c(C)c1Cl | 456*
Cc1ccc(C(=O)CSc2nnc(-c3ccccc3)o2)cc1 | 113
CC(=O)Oc1cccc(N2C(=O)c3ccc(C(=O)Nc4c[nH]c(=O)[nH]c4=O)cc3C2=O)c1 | 214*
C=CCn1c(SCc2ccccc2)nnc1-c1cccnc1 | 0
Cc1ccc(NS(=O)(=O)c2cccc(C(=O)Nc3cc(C)on3)c2)cc1 | 369*
COc1cccc(CC(NC(C)=O)C(=O)NC2CCN(S(=O)(=O)c3ccc4ccccc4c3)CC2)c1 (centres undefined) | 9
NNC(=O)CNC(=O)CNS(=O)(=O)c1ccccc1 | 0
C/C(Cl)=C\Cn1c(N2CCCCCC2)nc2c1c(=O)n(C)c(=O)n2C | 6
FCCCOc1ccc(CN2CCN(c3ccccc3F)CC2)cc1 | -3
Cc1ccc(CS(=O)(=O)CCC(=O)NCCC2=CCCCC2)cc1 | 0
CC(=O)c1cccc(NC(=O)C(CC(C)C)NC(=O)C2CCCCC2)c1 (centres undefined) | -7
CCOc1ccccc1CN1CCN(S(C)(=O)=O)CC1 | 0
O=C(NCc1ccccc1C(F)(F)F)C12CN(Cc3ccccc3)CC1C(c1ccc([N+](=O)[O-])cc1)=NO2 (centres undefined) | -5
Cc1ccc(OCc2ccc(C(=O)Nc3nc4ccccc4n3C)o2)c([N+](=O)[O-])c1 | 7
CC(=O)CCn1cnc([N+](=O)[O-])n1 | -7
CN(Cc1cn(-c2ccccc2)nc1-c1cc2ccccc2o1)C(=O)CCC(=O)O | 108
Cc1ccc(-c2nnn(CC(=O)N(c3ccccc3)C(C(=O)NC(C)(C)C)c3cccs3)n2)o1 (centres undefined) | 100
SMILES | Insulin prom act
CC(=O)Nc1cccc(NC(=O)CSc2nnnn2C(C)C)c1 | 3
COC(=O)C(C(=O)N1CCN(C)CC1)C1CCCCCC1 (centres undefined) | 431*
CCOC(=O)N1CCC(NC(=O)C(NS(=O)(=O)c2ccc3c(c2)CCN3C(C)=O)C(C)C)CC1 (centres undefined) | 123
O=C(C[n+]1cccc(CNC(=O)c2ccc(OC(F)F)cc2)c1)c1ccccc1 | 341*
CC(CCc1ccccc1)NC(=O)C1CCN(S(=O)(=O)N2CCOCC2)CC1 (centres undefined) | 106
Cc1ccccc1Oc1ncnc(N)c1[N+](=O)[O-] | 8
COc1ccc2c(C)cc(SCC(=O)Nc3ccc(Cl)cn3)nc2c1 | 7
Cc1ccc(Cn2nc(C)c(NC(=O)C3(C)CC3(Br)Br)c2C)cc1 (centres undefined) | 0
CCOCCCNc1nc2c(C)cccn2c(=O)c1/C=C1\SC(=S)N(CC(C)C)C1=O | 223*
FC(F)(F)c1cccc(NC(=S)NCC2COc3ccccc3O2)c1 (centres undefined) | 3
Cc1ccc(S(=O)(=O)Nc2ccc(S(=O)(=O)NC(C)(C)C)cc2)cc1 | 8
O=S(=O)(Nc1ccc2c(c1)OCCO2)c1ccc2oc3ccccc3c2c1 | 347
CNS(=O)(=O)c1cc(OC)c(OC)cc1CC(=O)OC | -8
CC(=O)c1c(C(C)=O)c(C)n(C2CCCCC2)c1C | 3
Cc1ccc(C(=O)N/C(N)=N/c2nc3ccccc3o2)cc1 | -4
CSCCC(NC(=O)CCN1C(=O)c2ccccc2C1=O)C(=O)O (centres undefined) | 6
CC(=O)N1CCN(c2ncnc3sc(-c4ccccc4)cc23)CC1 | 4
COCc1cc(C)nc(Nc2ccccc2C)c1C#N | 408*
OC(CN1C2=NCCN2c2ccccc21)c1ccc(Br)cc1 (centres undefined) | -3
CCC(CC)NC(=O)Cc1ccccc1[N+](=O)[O-] | -7
c1ccc(-n2nnnc2OCCOc2nnnn2-c2ccccc2)cc1 | 154
CCC(CC)C(=O)Nc1nnc(SCC(=O)NC(C)(C)C)s1 | 0
O=S(=O)(NCCc1cn2ccccc2n1)c1ccc2c(c1)CCCC2 | 198
CCc1ccccc1NC(=S)N(CCN(C)C)Cc1cccs1 | 7
CCN(CC)C(=O)c1ccc(S(=O)(=O)NCc2cccnc2)cc1 | -3
SMILES | Insulin prom act
COc1ccc(NC(C)=O)cc1CNC(=O)COc1c(C)c(C)cc(C)c1C | -2
CC(=O)c1c(C)[nH]c(C(=O)CN2C(=O)NC(C)(c3ccc(C)cc3)C2=O)c1C (centres undefined) | 0
COc1ccc2c(C(=O)CN3CCN(c4ccccc4)CC3)c[nH]c2c1 | 94*
CC(=O)Nc1ccc(S(=O)(=O)N(C)CC(=O)OCC(=O)c2cc(C)n(-c3ccc4c(c3)OCO4)c2C)cc1 | 3
CCN(CC)CCN(CC(=O)N(C1CCCCC1)C1CCCCC1)C(=O)c1ccco1 | 7
O=C1OCCN1C(=O)[C@H]1[C@H](c2ccc([N+](=O)[O-])cc2)C(c2cccc(Cl)c2)=NN1c1ccccc1 | 273*
CCOc1cc(S(=O)(=O)Nc2ccc(Cl)cn2)ccc1Cl | -2
Cc1c(OCc2ccccc2)c(=O)ccn1Cc1ccc(F)cc1 | 2
Cc1ccccc1Cn1c(=O)n(CC2CCC(C(=O)NCCc3ccccc3)CC2)c(=O)c2ccccc21 (centres undefined) | 0
Cc1ccc2cc(CN(CCO)Cc3nnnn3Cc3ccc(F)cc3)c(=O)[nH]c2c1 | 140*
COc1cccc(CC(Cc2nc3ccccc3[nH]2)c2nc3ccccc3[nH]2)c1 (centres undefined) | 179
CCOC(=O)COc1cc(=O)n(CC)c2ccccc12 | -4
CCN1C=CC2=C(C#N)C(N)C(C#N)(C#N)C(c3ccccc3C(F)(F)F)C2C1 (centres undefined) | 371
COc1ccc2c(c1)-c1ccccc1S(=O)(=O)N2C(C)=O | 184*
COc1cc(NC(=O)CS(=O)(=O)c2ccccc2)cc(OC)c1OC | 381
CC(C)CNC(=O)C1CCCN(C(=O)NCc2ccccc2)C1 (centres undefined) | -7
Cn1c(N)c(C(=O)COC(=O)c2ccc3c(c2)OCCO3)c(=O)n(C)c1=O | -10
CCCC(=O)Nc1ccc(Br)c(Cl)c1 | 443*
Cc1ccc(-n2c(SCC(=O)N3CCOCC3)nnc2-c2cccnc2)cc1 | 3
CCOC(=O)N1CCC(Nc2c(-c3ccccc3)c(=O)c2=O)CC1 | 86*
Cc1ccc(-n2c(Cl)c(Cl)nc(Cl)c2=O)cc1 | 233*
Cc1ccc(S(=O)(=O)Nc2cc(C(C)C)c(O)cc2C)cc1 | 2
Cc1ccc(Cl)cc1NC(=S)NCCCSC1CCCCC1 | 9
O=C(CSc1nnc(-c2ccco2)n1Cc1ccccc1)c1ccc(F)cc1 | 4
CCCCC(CC)CNC(=O)Cn1c(=S)[nH]c2ncccc2c1=O (centres undefined) | -9
COc1ccc(C2C(C#N)=C(N)Nc3onc(C(C)(C)C)c32)c(OC)c1 (centres undefined) | -3
CCCc1cc(=O)oc2cc(OCC(=O)Nc3cc(C)on3)ccc12 | 7
